Measured values as given in the array DNA melting data of Ke et al. (doi:10.1101/2024.01.08.574731).

How the values were obtained:
[1] = folding enthalpy; higher = less favourable; fluorescence melt of hairpins on a sequencing array, two-state fit; settings: sodium 0.088 M
How it was run: (§1)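 Melting temperature and folding enthalpy were obtained by bootstrapped two-state fitting. Fits used Cy3 fluorescence of library hairpins with annealed Cy3 and quencher oligos on a sequenced MiSeq flow cell, imaged in 50 mM Na-HEPES pH 8.0, 25 mM NaCl in 2.5 °C steps up to 60 °C and normalised to pre-quench Cy3 and control constructs. Four replicates were combined by inverse-variance weighting, and fitted temperatures were raised by 9.35 °C to match UV melts.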

[2] = melting temperature; fluorescence melt of hairpins on a sequencing array, two-state fit, raised by 9.35 °C to match UV melts; settings: sodium 0.088 M
How it was run: as §1

| Sequence | folding enthalpy [1] [kcal/mol] | Tm [2] [°C] |
| --- | --- | --- |
| GATCGAGATGTCGATC ((((((....)))))) | -37 | 52.5 |
| GATCCCAGGAGGGATC ((((((....)))))) | -32.2 | 59.9 |
| GCCTTACGAAAGTATGGC (((.(((....))).))) | -41 | 55.6 |
| GTGGGGGGAAACCCCCGC (.(((((....))))).) | -19.4 | 60 |
| GGTGCTGGAAACAGTGCC ((..(((....)))..)) | -37.8 | 50.1 |
| GTACTCGAAAGAGGATAC ((((((....)))..))) | -13.2 | 28.5 |
| GATCCAAGATGGATC ((((((...)))))) | -34 | 49 |
| GCTGTACCGAAAGGTAGC (((..(((....)))))) | -15.4 | 43.7 |
| GGCACTGGAAACAGCACC ((..(((....)))..)) | -9.94 | 23.5 |
| GACAGTGAAAACTGTC ((((((....)))))) | -28.6 | 56.4 |
| GCTATACGAAAGTAAGC (((.(((....)))))) | -22.3 | 40.6 |
| GCCGCCGAAAGGCCTGGC ((((((....)))..))) | -16 | 51 |
| GCATACGAAAGTACCTGC ((((((....)))..))) | -13.2 | 26.6 |
| GGATGGTCGAAAGACTCC (((..(((....)))))) | -14.2 | 32.9 |
| GTTGACGAAAGTCGCAAC ((((((....)))..))) | -13.3 | 31 |
| GCCCTACGAAAGTATGGC (((.(((....))).))) | -34.3 | 49 |
| GCTCGCGAAAGCGTGAGC ((((((....)))..))) | -18 | 53.4 |
| GCTCTGGGAAACTGGAGC ((((..(....)..)))) | -34.1 | 45.9 |
| GTGGATGGAAACATCCGC (.(((((....))))).) | -28 | 56.1 |
| GGTAGCGAAAGCTAACC ((((((....))).))) | -18.7 | 53.8 |
| GGGTGTCCGAAAGGACCC (((..(((....)))))) | -14 | 55 |
| GTTGCACCGAAAGGTAAC (((..(((....)))))) | -14.4 | 30.4 |
| GACGCCGGAAACAGCGCC (.(((.(....).))).) | -17.8 | 31.8 |

| Sequence | folding enthalpy [1] [kcal/mol] | Tm [2] [°C] |
| --- | --- | --- |
| GGAAACGAAAGTTCTTCC ((((((....)))..))) | -14.9 | 32.2 |
| GAGCCGCGAAAGCGACTC (((.(((....))).))) | -26.2 | 65.3 |
| GATCAAACTTTTGATC ((((((....)))))) | -27.9 | 45.9 |
| GCCCCGACGAAAGTCGGC (((..(((....)))))) | -4.92 | 41.1 |
| GCCACGCGAAAGCGCAGC ((..(((....)))..)) | -10.6 | 43.6 |
| GGTGCCGGAAACGGCGTC (..((((....))))..) | -9.71 | 42.2 |
| GATCTTGGGAAGATC ((((((...)))))) | -22.8 | 39.7 |
| GCAGCGTCGAAAGACTGC (((..(((....)))))) | -14 | 44.4 |
| GATCTGGTAACAGATC ((((((....)))))) | -27 | 60.5 |
| GCTTTAACGAAAGTTAGC (((..(((....)))))) | -18.8 | 31.9 |
| GGCCCGACGAAAGTCGCC (((..(((....)))))) | -8.24 | 35.2 |
| GTCGCTGGAAACGGTGAC (((.(.(....).).))) | -28.6 | 44.2 |
| GCGGACGCCGC ((((...)))) | -19.1 | 58.3 |
| GTTGGTCGAAAGACTAAC (((.(((....))).))) | -25.9 | 50.9 |
| GTCAACGGAAACGTTAAC ((.((((....)))).)) | -17.6 | 33.7 |
| GATCCAGGACTGGATC ((((((....)))))) | -41.1 | 56.2 |
| GTGGCCGGAAACGACCAC ((((.((....)).)))) | -40.3 | 56.5 |
| GCAGACCCGAAAGGGTGC (((..(((....)))))) | -14.2 | 50.3 |
| GAGACCGCGAAAGCGCTC (((..(((....)))))) | -7.65 | 26.6 |
| GACTCCGGAAACGGGGTC (((.(((....))).))) | -38 | 57.2 |
| GGATAGGGAAACTTATCC (((((.(....).))))) | -30.3 | 35.7 |
| GCTCGGGGAAACCCGAAC (.(((((....))))).) | -12.6 | 45.9 |
| GATCACGCCGTGATC ((((((...)))))) | -29.8 | 63.2 |

| Sequence | folding enthalpy [1] [kcal/mol] | Tm [2] [°C] |
| --- | --- | --- |
| GAGAGCCGAAAGGCCCTC (((.(((....))).))) | -18.3 | 51.3 |
| GGTCCCGAAAGGGAAACC ((((((....)))..))) | -15.3 | 43.2 |
| CGAAGCGGAAACGCGTCG (((.(((....))).))) | -29.1 | 55.1 |
| GGACCAGGAAACTGGTCC (((((((....))))))) | -32.4 | 68.1 |
| GATCGGAAGCCCGATC ((((((....)))))) | -36.5 | 54.1 |
| GTCAATCGAAAGATCGAC (((.(((....))).))) | -29 | 41.2 |
| GCGCCCGAAAGGGATCGC ((((((....)))..))) | -20.4 | 51.8 |
| CGAAATCGGAAACGATCG (((..(((....)))))) | -22.6 | 34 |
| CAATCCGAAAGGCTTG (((.((....)).))) | -17 | 34.7 |
| GCAAGAGGAAACCCTTGC (((((.(....).))))) | -25.9 | 45.3 |
| GTTTATGGAAACATAAGC (.(((((....))))).) | -20.8 | 33.7 |
| GATCTCGGCGGAGATC ((((((....)))))) | -48.8 | 55.4 |
| GACTCAGGAAACTGAATC ((.((((....)))).)) | -16.3 | 27.7 |
| GATCCAGTATGGATC ((((((...)))))) | -39.8 | 60.1 |
| GATCGCCGGTGCGATC ((((((....)))))) | -35.1 | 66 |
| GATCTAAGGGTAGATC ((((((....)))))) | -25.1 | 35.3 |
| GCGTTGTCGAAAGACCGC (((..(((....)))))) | -27.1 | 50.6 |
| GTCGCAGGAAACTACGAC ((((.((....)).)))) | -32.1 | 46.3 |
| GGACTCGAAAGAGGTCC ((((((....))).))) | -35.2 | 52.4 |
| GCATAGCCGAAAGGCTGC (((..(((....)))))) | -12.6 | 49.3 |
| GCACTATCGAAAGATTGC (((..(((....)))))) | -17.7 | 30.6 |
| GTGATTCGAAAGAACCAC (((.(((....))).))) | -33.2 | 44.8 |
| GATCACAACAGTGATC ((((((....)))))) | -41.7 | 58.7 |

| Sequence | folding enthalpy [1] [kcal/mol] | Tm [2] [°C] |
| --- | --- | --- |
| GATCGTGACGACGATC ((((((....)))))) | -39.2 | 56.8 |
| GTACTCGAAAGAGTTTAC ((((((....)))..))) | -9.32 | 30 |
| GATCTAGGCTTAGATC ((((((....)))))) | -38.4 | 46.6 |
| GAAATCGAAAGATTTC ((((((....)))))) | -32.5 | 55.9 |
| AGATTGAAAAATCT (((((....))))) | -10.8 | 28.9 |
| GGTAGTCGAAAGACAACC (((.(((....))).))) | -25.2 | 51.3 |
| GTCCACGAAAGTGACGAC ((((((....)))..))) | -20.4 | 43.9 |
| GTAGTGAAAACTAC (((((....))))) | -22.3 | 45.1 |
| GCGGAGCGAAAGCATCGC (((..((....))..))) | -15.7 | 55.7 |
| GTCGTTGGAAACAACAAC ((.((((....)))).)) | -17.7 | 34.8 |
| GATCGGATCCCCGATC ((((((....)))))) | -41.4 | 54 |
| GGAGCGGGAAACCACTCC ((((.((....)).)))) | -34.7 | 49.2 |
| GTGTATGGAAACACACAC ((((.((....)).)))) | -26.1 | 38.1 |
| GATCGTCAGTACGATC ((((((....)))))) | -42.8 | 53.7 |
| GCAGCAGGAAACCGCTAC (.(((.(....).))).) | -14.6 | 28.1 |
| GAGTTTGGAAACGAATTC ((.((.(....).)).)) | -18.4 | 33.5 |
| GCCAGTACGAAAGTAGGC (((..(((....)))))) | -23.8 | 43.4 |
| GAAGCCGAAAGGCCCTTC ((((((....)))..))) | -11.8 | 31.3 |
| GAGTGCGAAAGCAGCTC ((((((....))).))) | -19.9 | 51.3 |
| GATCTCCATGAGATC ((((((...)))))) | -42.1 | 53.3 |
| GGATGCGAAAGCAGTTCC ((((((....)))..))) | -14.3 | 36 |
| GGTCTGCGAAAGCAACC (((.(((....)))))) | -18.8 | 44.6 |
| GCCCCCGGAAACAGGGGC (((((.(....).))))) | -35 | 56.7 |
